The source of these data is PubChem BioAssay AID493157 (Broad Institute, 2011).

Assay [1] can be described thus: C. albicans growth inhibition without fluconazole, dose response, counter-screen for antifungal drug resistance project, CaCi-2 strain, Alamar Blue, dry powder, set 8 (AID 493157). The conditions noted are these: C. albicans CaCi-2 growth without fluconazole, Alamar Blue, 48 h. The method, boiled down: (§1)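 Test system: fluconazole-resistant Candida albicans clinical isolate CaCi-2, no fluconazole present; Quantity: inoculum OD600 0.00015; Medium: RPMI-based synthetic defined medium with MOPS, glucose and uridine; Timing: 48 h static compound exposure, 37 °C, 2 h Alamar Blue; Signal: Alamar Blue fluorescence, 544/590 nm; Evaluation: yeast growth via fluorescence; Benchmarks: geldanamycin positive control.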
Background: The purpose of a counterscreen is to sort out artefacts and off-target activity.

In assay [2] the test system is C. albicans CaCi-2 (fluconazole-resistant clinical isolate) growth without fluconazole, Alamar Blue, 48 h. Described as above. The method, boiled down: as §1

One may read the AC50 as the midpoint of the concentration-response curve, whichever way the signal moves.

The structures appear in SMILES notation. Calls of active or inactive are those of the source.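 Rule for the calls: active = growth-lowering compounds whose AC50 is at most ten times the top tested dose; inconclusive = flat curve with moderate signal loss, or a poor fit; inactive = the rest.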 A value given as a limit tells only on which side of the number the result lay.

Take `CCCCn1nc(-c2ccccc2)c2ccccc21`: the max activity in assay [1] (at 26 µM) is 28% (inactive).

Consider `O=C(Cn1c2ccc(F)cc2c2nc3n(c(=O)c21)CCS3)N1CCCCCC1`, for which the max activity in assay [1] (at 26 µM) is 13.5% (inactive). For `COc1ccc(-c2n[nH]c3ccccc23)cc1`, in assay [1] (at 6 µM), the max activity was -32.5% (inactive).

For `O=C(Cn1c2ccccc2c2nc3n(c(=O)c21)CCS3)N1CCCC1`, the max activity in assay [1] (at 12 µM) was 17.2% (inactive). Regarding `COC(=O)CCCn1nc(-c2ccccc2)c2ccccc21`, the max activity in assay [1] (at 1.6 µM) is -17.6% (inactive). For `COC(=O)Cn1nc(-c2cccc(F)c2)c2ccccc21`, in assay [1] (at 0.8 µM), the max activity is -22.1% (inactive). Regarding `COC(=O)Cn1nc(-c2ccccc2)c2ccc(C(F)(F)F)cc21`, the max activity in assay [1] (at 0.1 µM) was -34% (inactive). For `CCN(CC)C(=O)Cn1c2ccc(F)cc2c2nc3n(c(=O)c21)CCS3`, the max activity in assay [1] (at 0.38 µM) is -28.9% (inactive). Turning to `COC(=O)Cn1ncc2ccccc21`, the max activity in assay [1] (at 26 µM) was -25.4% (inactive). Consider `COC(=O)C(C)(C)n1nc(-c2ccccc2)c2ccccc21`, for which, in assay [1] (at 0.1 µM), the max activity is -31.3% (inactive).

For the compound `O=C(Cn1nc(-c2ccccc2)c2ccccc21)OC1CCC1`, the AC50 in assay [2] is > 26 µM (inactive).

Turning to `COC(=O)Cn1c(-c2ccccc2)nc2ccccc21`, the max activity in assay [1] (at 6 µM) was 19.2% (inactive). Regarding `O=C(O)Cn1nc(-c2ccccc2)c2ccccc21`, in assay [1] (at 6 µM), the max activity was 18.6% (inactive). Regarding `COC(=O)Cn1nc(-c2ccccc2)c2cccc(C(F)(F)F)c21`, the max activity in assay [1] (at 0.1 µM) was -21.2% (inactive). On the same count and under the same terms, with `O=C(Cn1c2ccccc2c2nc3n(c(=O)c21)CCS3)N1CCCCC1` the figure was -24.6% (inactive). On to `O=C(Cn1c2ccc(F)cc2c2nc3n(c(=O)c21)CCS3)N1CCCC1`, for which the max activity in assay [1] (at 0.1 µM) is -25.8% (inactive).

As for `CCC(=O)Cn1nc(-c2ccccc2)c2ccccc21`, in assay [1] (at 0.8 µM), the max activity was -10.2% (inactive). For the compound `COC(=O)Cn1nc(-c2ccc(F)cc2)c2ccccc21`, the max activity in assay [1] (at 3 µM) was -27% (inactive). With `O=C(Cn1c2ccc(F)cc2c2nc3n(c(=O)c21)CCS3)N1CCCCC1`, the max activity in assay [1] (at 26 µM) is 27.4% (inactive). On to `CC1CCN(C(=O)Cn2c3ccccc3c3nc4n(c(=O)c32)CCS4)CC1`, for which the max activity in assay [1] (at 12 µM) was -29.8% (inactive).

As for `O=C(Cn1c2ccccc2c2nc3n(c(=O)c21)CCS3)N1CCOCC1`, the max activity in assay [1] (at 0.8 µM) is -18.5% (inactive). Regarding `COC(=O)Cn1nc(-c2ccccc2C)c2ccccc21`, the max activity in assay [1] (at 26 µM) was 1.36% (inactive). Turning to `COC(=O)Cn1nc(I)c2ccccc21`, the max activity in assay [1] (at 1.6 µM) is -30.3% (inactive). Consider `FC(F)(F)c1ccc(-c2n[nH]c3ccccc23)cc1`, for which the max activity in assay [1] (at 0.195 µM) was -25.6% (inactive).

Regarding `CCN(CC)C(=O)Cn1c2ccccc2c2nc3n(c(=O)c21)CCS3`, the max activity in assay [1] (at 0.38 µM) is -31.2% (inactive).

Consider `O=C(Cn1c2ccccc2c2ccncc21)N1CCCCC1`, for which the max activity in assay [1] (at 6 µM) was -15.9% (inactive). Turning to `COC(=O)Cn1nc(-c2ccc(C#N)cc2)c2ccccc21`, in assay [1] (at 26 µM), the max activity is -38.6% (inactive). `O=C1OCCC1n1nc(-c2ccccc2)c2ccccc21` (centres undefined): the max activity in assay [1] (at 0.195 µM) is -31.5% (inactive). Turning to `COC(=O)Cn1nc(-c2ccccc2)c2ccccc21`, in assay [1] (at 12 µM), the max activity was 35.4% (inactive).
